Data as given in PubChem BioAssay.
A number with no mark means an inactive call. Inconclusive results are not listed. Activity calls are given as the source filed them.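 Rule for the calls, unless noted: active = inhibition over a set limit, the all-compound mean plus 3 SD, in both replicate runs; inconclusive = over that limit in just one replicate run; inactive = at or under that limit in both runs.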

Assays:
[1] = OD615 S. cerevisiae growth inhibition, permissive medium, pilot counter-assay, permissive growth control for S. cerevisiae lifespan shortening project (AID 705;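 active = growth inhibition above 25% in both replicates, a cutoff set 3 SD above the mean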); settings: OD615, 24 h, at 10 µM, stronger effect = higher value
Method in brief: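 System: engineered DeaD yeast; Medium: permissive raffinose/galactose medium; Compound dosing: 10 µM single dose, 0.25% DMSO; Incubation: 4 h cell pre-growth, 24 h exposure at 30 °C; Technique: OD at 615 nm; Evaluation: growth inhibition from lowered OD615 after 24 h.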

[2] = Restrictive medium S. cerevisiae growth inhibition, OD615, pilot screen of yeast lifespan reduction project, restrictive growth control (AID 706;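 active = growth inhibition above a set limit, 3 SD over mean compound inhibition, in both replicates, cut at about 43% in these data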;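 note: modified DeaD lifespan yeast strain shifted to restrictive glucose medium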); settings: OD615, 48 h, at 10 µM, stronger effect = higher value
Method in brief: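 Material: modified S. cerevisiae; buffer or medium: CSMM-D glucose medium; doses: one concentration, 10 µM final, 0.25% DMSO; incubation: 48 h compound exposure at 30 °C; detection: optical density at 615 nm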

[3] = viability gain of MRP-1-high H69AR cells under doxorubicin, pilot screen, MRP-1 activator project, CellTiter-Glo, duplicate (AID 807;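 active = viability increase at or above a cutoff of the median across tested compounds plus 3 SD, cut at about 8.5% in these data, passing the limit was not always enough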;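 note: compound pretreatment 18-22 h then 72 h combined with doxorubicin; 0% = doxorubicin alone and 100% = vehicle without doxorubicin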); settings: H69AR viability with doxorubicin, CellTiter-Glo luminescence; at 10 µM; stronger effect = higher value
[4] = growth suppression of beta-catenin knockout HCT116, pilot screen, human colon tumor cells (AID 823;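 active = cell viability at or below a set limit in both duplicate runs, the limit being the all-compound median minus 4 SD, cut at about 23% in these data, passing the limit was not always enough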;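 note: 0% = wells killed by 20 µM Hyamine and 100% = untreated DMSO cell wells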); settings: CellTiter-Glo, 60 h, at 10 µM, stronger effect = lower value
[5] = growth suppression of PTEN-deleted HCT116, pilot screen, cell-based, HCT116 clonal line, CellTiter-Glo (AID 824;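 active = viability at or below 27.92% in each of two runs, the all-compound median minus 4 SD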;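 note: 0% = 20 µM Hyamine control and 100% = vehicle cell control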); settings: 60 h, at 10 µM, stronger effect = lower value
[6] = inhibitors of the yeast RAM network, pilot screen, dse1pr::URA3 reporter, 5-FOA selection (AID 869);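 note: 0% = DMSO wells with no growth and 100% = 10 µM 1-NA-PP1 with full growth; RAM network block rescues cells from 5-FOA so hits raise OD615 growth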; settings: S. cerevisiae dse1pr::URA3 5-FOA growth, OD615, 2 d; at 10 µM; stronger effect = higher value; strain carries analog-sensitive mutant Cbk1 kinase
[7] = RAM signaling pathway blockade in yeast – S. cerevisiae, Pdr1DBD-CYC8 efflux-inhibited sensitized strain, primary screen (AID 1298;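 active = RAM network inhibition above 8.4% in each of two replicates, 3 SD over the compound average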;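 note: 0% = DMSO untreated cells without growth and 100% = 10 µM 1-NA-PP1 full growth; higher means more yeast growth rescued from 5-FOA killing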); settings: S. cerevisiae cbk1-as DSE1-URA3 strain, 5-FOA growth OD615, 2 d; at 50 µM; stronger effect = higher value

| Compound | growth inhibition [1] [%] | growth inhibition [2] | viability increase [3] [%] | viability [4] | viability [5] | inhibition [6] [%] | RAM network inhibition [7] [%] |
| --- | --- | --- | --- | --- | --- | --- | --- |
| CCCC(=O)Nc1nc2ccc(OCC)cc2s1 | -2.23 | -0.195% | 0.26 | 86.8% | 85.7% | 0.615 | 2.15 |
| CCOc1ccc2nc(N3CCC(C(=O)N4CCN(C(=O)c5ccco5)CC4)CC3)sc2c1 | -10.8 | -9.39% | -4.93 | 69.7% | 77.7% | 0.305 | 3.91 |
| COc1cccc(-c2nn(C)c3sc(C(=O)N4CCOCC4)cc23)c1 | 6.62 | 9.91% | -2.47 | 97.5% | 94.9% | 1.45 | 5.9 |
| CCCOc1ccc2ccccc2c1/C=N/n1c(C)nnc1-n1nc(C)cc1C | -5.19 | 1.04% | -4.98 | 18.6% (active) | 19.6% (active) | -0.29 | -2.3 |
| CC1(C)CC(=O)C=C(NCCN2CCN(C(=O)Nc3ccc(Cl)cc3)CC2)C1 | -1.03 | 5.34% | 1.25 | 99.2% | 101% | 1.35 | 4.07 |
| CCOCCCNC(=O)C(NC(=O)c1ccc2c(c1)OCO2)c1ccc(OC)cc1 (stereo not given) | -12.5 | -24.3% | -2 | 101% | 96.3% | 1.6 | 3.11 |
| Cc1onc(-c2ccccc2)c1C(=O)Nc1nnc(N2CCCCCC2)s1 | -15.2 | -12% | 2 | 101% | 87.5% | 1.23 | 3.72 |
| CCn1cc(C(=O)N2CCN(Cc3ccc4c(c3)OCO4)CC2)c2cc(OC)c(OC)cc2c1=O | -9.86 | -27.3% | -5.64 | 96.1% | 85.9% | 0.125 | 2.76 |
| COc1ccccc1N=C(C)C1=C(O)CSC1=O | -9.17 | -5.92% | -1.29 | 99.6% | 93.3% | -0.17 | 6.89 |
| Nc1c(C(=O)NCc2ccccc2)nnn1Cc1ccc(F)cc1 | -1.67 | -11.5% | -0.8 | 98.6% | 92.1% | 1.8 | 3.21 |
| CC(C)CC1(C(=O)O)NC(c2ccccc2O)C2C(=O)N(C(C)C)C(=O)C21 (stereo not given) | 3.45 | 3.48% | -0.07 | 102% | 99.3% | 1.27 | 3.59 |
| CCOC(=O)N1CCN(CC(=O)Nc2cc3c(cc2C(C)=O)OCO3)CC1 | 2.37 | 13% | -3.17 | 94.2% | 98.9% | 0.555 | 2.4 |
| O=C(c1ccc(-c2ccccc2)cc1)N1CCCC1 | 0.63 | -4.7% | 0.06 | 94.9% | 98.8% | 0.02 | 10.3 |
| CC(=O)Nc1nc2ccccc2n1CCN(C)C | -5.31 | -3.15% | -0.15 | 99.3% | 103% | 2.95 | 7.04 |
| CCCCOc1cccc(C2(C(=O)O)CCCC2)c1 | -6.28 | 4.47% | -1.49 | 99% | 94.5% | 1.21 | 4.01 |
| O=C(c1cc2ccccc2cc1OCC(O)CN1CCCCC1)N1CCCCC1 (stereo not given) | 2.48 | 0.51% | -4.18 | 86.6% | 83.5% | 0.285 | -0.89 |
| Cc1ccc(C(=O)CSC2=NC(N)=C(C#N)C3(CCCCC3)C2C(N)=O)cc1 (stereo not given) | 17.7 | 51% (active) | -4.6 | 89.6% | 97.6% | 0.27 | 9.3 |
| CC(C)C(=O)Nc1c(C(=O)c2ccc(F)cc2)oc2ccccc12 | -8.13 | -2.55% | 0.04 | 105% | 91.2% | 1.55 | 1.81 |

| Compound | growth inhibition [1] [%] | growth inhibition [2] | viability increase [3] [%] | viability [4] | viability [5] | inhibition [6] [%] | RAM network inhibition [7] [%] |
| --- | --- | --- | --- | --- | --- | --- | --- |
| COc1ccc(C2C(C(N)=O)=C(C)Nc3nc(-c4ccccc4Cl)nn32)c(OC)c1 (stereo not given) | -17.8 | -11.2% | -0.07 | 93.9% | 94.7% | 1.21 | -1.06 |
| CN1CCN(C(=O)C2CC(=O)N(c3ccc(F)c(Cl)c3)C2)CC1 (stereo not given) | -6.12 | -6.44% | -0.63 | 96% | 95.9% | 2.12 | 3.12 |
| CCOC(=O)N1CCN(C(=O)CCSc2ccccc2)CC1 | 2.04 | 2.15% | 0.84 | 99.7% | 97% | 0.07 | 0.95 |
| C=CCn1cnc2scc(-c3ccccc3)c2c1=O | 2.71 | 10.9% | -1.68 | 93.6% | 84.2% | 2.52 | 0.21 |
| CCOC(=O)c1ccc(NS(=O)(=O)c2cc(-c3nnnn3CC)ccc2OC)cc1 | -0.78 | -5.39% | -2.01 | 92.5% | 90.2% | 1.56 | 6.36 |
| COCC(=O)NCc1nc2ccccc2n1Cc1ccccc1F | -7.99 | -15.2% | -1.11 | 98.2% | 99.2% | 1.59 | 0.88 |
| Cn1cccc1Cc1nnc(SCC(=O)NC2CCCCC2)n1-c1ccc(F)cc1 | 1.67 | -4.1% | -1.86 | 95.4% | 96.7% | 1.08 | 4.28 |
| COc1ccc(N2C(=O)CCC(C(=O)NCc3ccccn3)C2c2ccc(OC)c(OC)c2)cc1 (stereo not given) | -3.9 | 6.09% | -1.53 | 98.3% | 100% | 1.01 | -0.31 |
| CCc1ccc(C2CC(=O)NC(SCC(=O)OC(C)C)=C2C#N)cc1 (stereo not given) | -13.8 | -4.45% | 0.08 | 78.9% | 79.5% | 1.15 | 2.6 |
| O=C(C(Cc1ccccc1)n1cccc1)N1CCN(C2CCCCC2)CC1 (stereo not given) | -10.9 | -3.01% | -3.47 | 81.8% | 88.7% | 1.42 | 8.24 |
| CCCNC(=O)Cc1cc(=O)[nH]c(=O)[nH]1 | -14.4 | -17.8% | 0.56 | 105% | 101% | 1.33 | 1.73 |
| CC1CCCCN1S(=O)(=O)c1coc(C(N)=O)c1 (stereo not given) | -12.1 | -13.6% | -2.18 | 105% | 96.8% | 3 | 0.05 |
| CC1CN(Cc2nc3c(c(=O)n(C)c(=O)n3C)n2Cc2ccc(Cl)cc2)CC(C)O1 (stereo not given) | -3.79 | 0.39% | -0.99 | 91.6% | 91.9% | 2.13 | 4.34 |
| CCOC(=O)c1cc2c(=O)n3ccccc3nc2n(CCOC)c1=NC(=O)C(C)(C)C | -6.44 | -18.2% | -3.78 | 93.6% | 96.9% | -0.545 | 5.12 |
| CCc1nc(SCC(=O)Nc2ccc(C(=O)O)cc2)n[nH]1 | 11.2 | 0.705% | -1.05 | 94.7% | 98.4% | -0.24 | -2.73 |
| Oc1c(C(c2ccc(F)cc2)N2CCc3ccccc3C2)sc2ncnn12 (stereo not given) | -5.9 | -6.98% | 4.08 | 103% | 91.7% | 2.67 | 3.09 |
| CN1CCN(C(=O)c2cn(C)c3ccc(S(=O)(=O)N(C)C4CCCCC4)cc3c2=O)CC1 | -7.8 | -13.2% | -2.39 | 102% | 101% | 0 | -0.26 |
